Rows were chosen to be rich in hits. Some 1.5% of all compounds tested hit in one or more screens of this group.
NR2E3 ag-1: agonists of human NR2E3 nuclear receptor; Q9Y5X4; CHO-S Gal4-NCOR/VP16-NR2E3 two-hybrid, luciferase; inhibition of corepressor binding, % at 3.98 µM; 0.35% of 360,000 active;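 active means inhibition above the mean of all tested compounds plus 3 SD, cut at about 70% in these data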;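 further: higher means lower luciferase signal from less NR2E3 corepressor binding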
Target sequence (Q9Y5X4 whole entry, looked up, the tested form may be a part): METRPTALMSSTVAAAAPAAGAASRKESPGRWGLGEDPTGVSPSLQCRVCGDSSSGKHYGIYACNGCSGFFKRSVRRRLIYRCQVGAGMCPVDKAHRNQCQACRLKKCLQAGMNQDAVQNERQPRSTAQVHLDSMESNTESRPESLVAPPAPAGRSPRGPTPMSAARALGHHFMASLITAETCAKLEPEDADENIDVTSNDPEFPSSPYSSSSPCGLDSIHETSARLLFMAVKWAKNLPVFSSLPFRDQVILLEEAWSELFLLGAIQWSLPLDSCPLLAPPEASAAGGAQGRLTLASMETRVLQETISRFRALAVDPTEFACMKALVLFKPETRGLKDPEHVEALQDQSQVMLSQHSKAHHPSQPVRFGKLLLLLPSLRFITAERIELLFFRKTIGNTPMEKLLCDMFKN
NR1D1 modulator: Rev-erb alpha (human) modulation | Rev-erbα–FITC-DNA binding, fluorescence polarization, 90 min | activity, % at 10 µM | 0.79% of 370,000 active | AID 1259318;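 active means activity above about 14%, limit read from the data; passing the limit was not always enough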
NR2E3 ag-2: agonists of human nuclear receptor NR2E3; GST-NR2E3/biotin-RetCOR TR-FRET, 1536-well; AID 2300; 0.12% of 320,000 active; Q9Y5X4; inhibition of corepressor binding, % at 4.78 µM;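 active means percent inhibition above the cutoff of mean plus 3 SD of all tested compounds, set per screening campaign, cut at about 20% in these data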
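system = GST-tagged NR2E3 plus biotinylated RetCOR corepressor | input = 1.35 nM GST-NR2E3 | also added = 7 nM biotin-RetCOR | schedule = 5 h incubation at 4 °C | measured by = TR-FRET with europium anti-GST and streptavidin-D2, 340 nm excitation | read-out = percent loss of FRET ratio relative to control wells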
PG9 binder: PG9 antibody binding by small molecule | TR-FRET gp120-PG9 antibody binding | inhibition, % at 6.7 µM | 0.43% of 360,000 active | AID 624416; in the data active means inhibition above about 8.5%
NR1D1 mod conf: Rev-erb alpha (human) modulation, hit confirmation; Rev-erb alpha FITC-DNA binding, fluorescence polarization, 90 min; activation, % at 25 µM; 61% of 3,000 active; AID 1259319; shares compounds with NR1D1 modulator;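 active means activation at or above a set limit, or at least 3 SD above the negative control mean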
RORg counter: affects RORgamma DNA binding in a Rev-erb alpha counter-screen. shares compounds with NR1D1 modulator. purified RORgamma protein-FITC-DNA binding, fluorescence polarization. IC50, µM. 8% of 910 active. AID 1259320;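 active means Compounds whose fitted half-maximal concentration for disrupting protein-DNA binding is below 10 micromolar; the record names Rev-erb in its text, so the target is in doubt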
Numbers stand for hits.

Screening Cc1ccc2nc(/C(C#N)=C/c3ccc(-c4ccccc4C(=O)O)o3)[nH]c2c1 returned NR2E3 ag-1 inactive, NR1D1 modulator 41, NR2E3 ag-2 inactive, PG9 binder inactive, NR1D1 mod conf 31 and RORg counter inactive.
Cc1nc(N2CCN(c3ccccn3)CC2)c2c(C)c(C(=O)N3CCN(c4ccc(F)cc4)CC3)sc2n1 was read as NR2E3 ag-1 inactive, NR1D1 modulator 20, NR2E3 ag-2 inactive, PG9 binder inactive and NR1D1 mod conf inactive.
COc1ccc(C#CCN(Cc2ccc(OC)cc2OC)C(N)=NC(=O)CCc2ccccc2)cc1 was read as NR1D1 modulator inactive.
Screening Cc1cc(C)c2nc(NC(=O)c3ccco3)sc2c1 returned NR2E3 ag-1 inactive, NR1D1 modulator inactive, NR2E3 ag-2 inactive and PG9 binder inactive.
COc1ccc(CNC2CCC23CCC(c2ccccc2)CC3)cc1OC (stereo not given) was read as NR1D1 modulator inactive.
`CCOC(=O)c1nn2c(C(F)(F)F)cc(-c3ccc(OC)cc3)nc2c1Br` gave NR2E3 ag-1 inactive, NR1D1 modulator 40.6, NR2E3 ag-2 inactive, PG9 binder inactive and NR1D1 mod conf inactive.
For Clc1ccc(-c2ccnc(-n3cccc3)n2)s1 the results were NR2E3 ag-1 inactive, NR1D1 modulator 18, NR2E3 ag-2 inactive, PG9 binder inactive and NR1D1 mod conf inactive.
Screening Cc1ccc(NC(=O)CCS(=O)(=O)c2ccccc2)c(C)c1 returned NR1D1 modulator inactive.
Screening CC(=O)c1ccc(NC(=O)NC2CCCCN(Cc3ccc(Cl)cc3)C2=O)cc1 (stereo not given) returned NR1D1 modulator inactive.
`CO/N=C(\C(=O)N[C@H]1C(=O)N2C(C(=O)OCOC(=O)C(C)(C)C)=C(/C=C\c3scnc3C)CSC12)c1csc(N)n1` (stereo not given in full) gave NR1D1 modulator inactive.
`CCNC(=O)CCC/C=C\C[C@@H]1[C@@H](/C=C/[C@@H](O)CCc2ccccc2)[C@H](O)C[C@@H]1O` gave NR1D1 modulator inactive.
`Cc1cc(C)nc(NC(=S)Nc2cccc(Cl)c2Cl)c1` gave NR2E3 ag-1 inactive, NR1D1 modulator 63.0, NR2E3 ag-2 inactive, PG9 binder inactive and NR1D1 mod conf inactive.
For CN(C)/C=N/c1c(C#N)cnn1-c1nc2ccccc2s1 the results were NR2E3 ag-1 inactive, NR1D1 modulator 49.8, NR2E3 ag-2 inactive, PG9 binder inactive and NR1D1 mod conf 19.3.
For CC(=O)NN1C(=O)/C(=C\c2ccc(O)cc2)SC1=S the results were NR2E3 ag-1 inactive, NR1D1 modulator 20, NR2E3 ag-2 inactive, PG9 binder inactive and NR1D1 mod conf 19.
CCc1noc(C)c1C(=O)Nc1nc(-c2ccc(Cl)cc2Cl)c(C)s1 was read as NR2E3 ag-1 inactive, NR1D1 modulator 31.8, NR2E3 ag-2 inactive, PG9 binder inactive and NR1D1 mod conf 25.4.
For Cc1ccccc1C(=O)NN(C)c1nc2ccccc2nc1C(F)(F)F the results were NR2E3 ag-1 inactive, NR1D1 modulator 36.1, NR2E3 ag-2 inactive, PG9 binder inactive and NR1D1 mod conf 30.6.
O=C(Nc1nc2ccc(Cl)cc2s1)c1cccc(N2C(=O)CCC2=O)c1 was read as NR2E3 ag-1 inactive, NR1D1 modulator 43, NR2E3 ag-2 inactive, PG9 binder inactive and NR1D1 mod conf inactive.
For c1ccc2cc(Cn3ccc4ccc(-c5ccc6cc[nH]c6c5)cc43)ccc2c1 the results were NR1D1 modulator inactive.
Cn1c2ccccc2c(=O)c2c(=O)n(Cc3cccc4ccccc34)cnc21 was read as NR1D1 modulator 18 and NR1D1 mod conf 20.
`COc1cccc(C(=O)CSc2nnc(-c3cc(OC)cc(OC)c3)o2)c1` gave NR2E3 ag-1 inactive, NR1D1 modulator 27, NR2E3 ag-2 inactive, PG9 binder inactive, NR1D1 mod conf 36 and RORg counter inactive.
Screening COc1cc(SC)ccc1C(=O)Nc1ccc(Cl)cn1 returned NR2E3 ag-1 inactive, NR1D1 modulator 18, NR2E3 ag-2 inactive, PG9 binder inactive, NR1D1 mod conf 34 and RORg counter inactive.
For CCN(C(=O)CSc1nc(C)nc2sc(C)c(C)c12)c1ccc(F)cc1 the results were NR2E3 ag-1 inactive, NR1D1 modulator 24, NR2E3 ag-2 inactive, PG9 binder inactive and NR1D1 mod conf inactive.
O=C(CCC(=O)OCC(=O)c1ccccc1)Nc1cccc2cccnc12 was read as NR2E3 ag-1 inactive, NR1D1 modulator inactive, NR2E3 ag-2 inactive and PG9 binder inactive.
COc1ccc(-c2noc(-c3ccc4c(c3)OCO4)n2)cc1 was read as NR2E3 ag-1 inactive, NR1D1 modulator 35, NR2E3 ag-2 inactive, PG9 binder inactive and NR1D1 mod conf inactive.
`O=C(NCC(c1ccccc1)c1ccccc1)[C@H](Cc1ccccc1)NC1(C(=O)NC2CCCCC2)CCOCC1` gave NR1D1 modulator inactive.
Screening O=C(CSc1cccc[n+]1[O-])N1CCCCCC1 returned NR2E3 ag-1 inactive, NR1D1 modulator inactive, NR2E3 ag-2 inactive and PG9 binder inactive.
Screening COc1ccccc1CN1C[C@@H]2C[C@@H](c3ccc(C)cc3)N3CCC[C@@]23C1=O returned NR2E3 ag-1 inactive, NR1D1 modulator inactive, NR2E3 ag-2 inactive and PG9 binder inactive.
For COC(=O)c1cc(COc2ccc3c(c2)oc(=O)c2ccccc23)c(C)o1 the results were NR2E3 ag-1 inactive, NR1D1 modulator 29, NR2E3 ag-2 inactive, PG9 binder inactive and NR1D1 mod conf 24.
For CCN(CC)c1ccc(C=Nn2c(C)nnc2C)cc1 the results were NR1D1 modulator inactive.
Screening COc1ccc(CC(=O)Nc2cc(C)c3c(=O)oc4ccccc4c3n2)cc1 returned NR2E3 ag-1 inactive, NR1D1 modulator 41, NR2E3 ag-2 inactive, PG9 binder inactive, NR1D1 mod conf 32 and RORg counter inactive.
Cc1cccc(NC(=O)Cn2nnc(-c3ccccc3F)n2)c1C was read as NR1D1 modulator inactive.
Screening O=C(CSc1nnc(-c2ccc3c(c2)OCO3)n1-c1ccccc1)c1ccccc1 returned NR2E3 ag-1 inactive, NR1D1 modulator 24.7, NR2E3 ag-2 inactive, PG9 binder inactive and NR1D1 mod conf 18.5.
`CSc1nnc2c3ccccc3n(Cc3ccccc3)c2n1` gave NR2E3 ag-1 inactive, NR1D1 modulator 21.7, NR2E3 ag-2 inactive, PG9 binder inactive and NR1D1 mod conf 24.0.
Screening O=C(CSc1nnc(-c2ccc(S(=O)(=O)N3CCOCC3)cc2)o1)c1ccccc1F returned NR2E3 ag-1 inactive, NR1D1 modulator 21, NR2E3 ag-2 inactive, PG9 binder inactive and NR1D1 mod conf inactive.
For CC(=O)c1cc(NC(=O)c2ccc(Cl)cc2)c(=O)oc1/C=C/N(C)C the results were NR2E3 ag-1 inactive, NR1D1 modulator 26.1, NR2E3 ag-2 inactive, PG9 binder inactive and NR1D1 mod conf 28.7.
